Experimental data from paper PMC7132253 (Proceedings of the National Academy of Sciences of the …, 2020).

How the values were obtained:
WT mIL-2 = target: T1, WT mIL-2 (Mus musculus, UniProt P04351); assay: NMR titration with line shape analysis; assay type: binding
T1 sequence (P04351 21-169): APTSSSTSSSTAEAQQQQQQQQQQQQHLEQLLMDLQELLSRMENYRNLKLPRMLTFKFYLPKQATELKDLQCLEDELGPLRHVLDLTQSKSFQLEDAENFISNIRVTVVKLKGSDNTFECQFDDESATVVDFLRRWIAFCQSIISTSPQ
How it was run: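 Kd derived by line-shape analysis (TITAN) of fast-exchange shifts of the V129γ2 and L133δ2 methyl peaks. Errors propagated from spectral signal-to-noise.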

JES6-1 = assay: Isothermal titration calorimetry of mIL-2 into JES6-1; assay type: binding; conditions: ITC
[1] = system: IL-2Rα+ mouse CTLL-2 cells; assay: STAT5 phosphorylation; assay type: cell-based; conditions: IL-2Rα+ CTLL-2 cells
[2] = target: wild-type mouse interleukin-2 (mouse, UniProt P04351); assay: ITC

Molecule `COC(=O)[C@H](Cc1ccc(C#Cc2ccccc2)cc1)NC(=O)C[C@H]1CCCN(C(=N)N)C1` [Ro 26-4550] has a Kd (WT mIL-2) of 39400 ± 5500 nM.

B1: WT mIL-2: wild-type mouse interleukin-2 (amino acids 1-149), recombinant, expressed in E. coli (protein, UniProt P04351 21-169, looked up)
Interleukin-2: APTSSSTSSSTAEAQQQQQQQQQQQQHLEQLLMDLQELLSRMENYRNLKLPRMLTFKFYLPKQATELKDLQCLEDELGPLRHVLDLTQSKSFQLEDAENFISNIRVTVVKLKGSDNTFECQFDDESATVVDFLRRWIAFCQSIISTSPQ
Molecule B1 has a Kd (JES6-1; 20 °C, 20 mM phosphate pH 7.2, 150 mM NaCl) of 2 nM.

B2: R52A mIL-2: designed point mutant R52A of mouse IL-2 that eliminates all C-capping interactions (protein)
chain: APTSSSTSSSTAEAQQQQQQQQQQQQHLEQLLMDLQELLSRMENYRNLKLPAMLTFKFYLPKQATELKDLQCLEDELGPLRHVLDLTQSKSFQLEDAENFISNIRVTVVKLKGSDNTFECQFDDESATVVDFLRRWIAFCQSIISTSPQ
B2 was tested, and the “effect of JES6-1 on mIL-2-mediated STAT5 activation” value [1] was “independent of JES6-1” and the “decrease in binding affinity relative to WT mIL-2” value (JES6-1) was 1,000 fold.

B3: JES6-1 anti-mouse IL-2 monoclonal antibody (antibody, V domains shown)
VH: EIQLQQSGPELRRPGSSVKLSCKASGYNITDYLIHWVRHRPEHGLEWIGWIDPEDGETRYAQKFQSKATLTADTSSNAAYMQLSSLTPEDTATYFCARSLDSTYIYPFAYWGQGTLVTVSS
VL: DIVMTQSPFSLAVSEGEMVTINCKSSQSLLSSGNQKNYLAWYQQKPGQSPKLLIYYASTGQSGVPDRFIGSGSGTDFTLTISDVQAEDLADYYCLQHYISPPTFGAGTKLELK
For B3, the Kd [2] was 2 nM, the dH [2] was 12.7 kcal⋅mol^−1 and the “effect of JES6-1 on mIL-2-mediated STAT5 activation” value [1] was “fivefold reduced”.
